Source: the RNAGym collection of RNA variant scans (doi:10.1126/science.aae0568)
This sample holds only a part of the variants without activity.

B1: tRNA (parent)
chain: GUUCCGUUGGCGUAAUGGUAACGCGUCUCCCUCCUAAGGAGAAGACUGCGGGUUCGAGUCCCGUACGGAACG

Variants of: B1
Test: yeast fitness relative to wild type (ratio to wild type); higher = fitter; tRNA-Arg(CCU), competitive growth, 37 C, YPD
How it was run: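 Start and end populations of a pooled competition were compared by 100-nucleotide paired-end sequencing of gene amplicons. The Saccharomyces cerevisiae strains carried tRNA-Arg(CCU) gene variants at the native genomic locus, synthesised with a 3% per-site mutation rate at 69 sites, and competed in YPD at 37°C for 24 hours in six parallel replicates. Darwinian fitness relative to wild type was based on the change in genotype frequencies. Genotypes required ≥ 100 starting reads, and estimates < 0.5 were set to 0.5.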

Variant | yeast fitness
GUUCCGAGGGCGUAAUGGUAACGCGUCUCGCUCCUAAGGAGAAGACUGCGGGUUCGAGUCCCAUACGGAACG [U7A U8G C30G G63A] | ≤ 0.5
GUUCCGAAGGCGUAAUGGUAACGCAUCUCCCUCCUAAGGAGAAGACUGCGGGUUCGAGUCCGGUACGGAACG [U7A U8A G25A C62G] | ≤ 0.5
GUUCCGAUGGCGUAAUGGUAACGCGUCUCCCUCCUAAGGAGAAGACUACGGGUUCGAGUCCCGUACGGAACG [U7A G48A] | 0.99
GUUCCGAUGGCGUAAUGGUAACGCGUCUCCCUCCUAAGGAGAAGACUGCCGGCUUGAGUCCCGUACGGAACG [U7A G50C U53C C55U] | ≤ 0.5
GUUCCGAAGGCGUAAUGGUAACGCGUCUCCCUCCUAAGGAGAAGACUGCGGGUUCGAGUCCCGUACCGAACG [U7A U8A G67C] | ≤ 0.5
GUUCCGAUGGCGUAAUGGUAACGCGUCUCCCUCCUAAGGAGAACACUGUGGGUUCGAGUCAUGUAUGGAACG [U7A G44C C49U C61A C62U C66U] | ≤ 0.5
GUUCCGAUGGCGAAAUGGUAACGCGUCUCCCUCCUAAGGAGAAGACUGCGGGUUCGAGUCCCGUACGGCACG [U7A U13A A69C] | ≤ 0.5
GUUCCGAUGGCGAAAUGGUAACGCGUCUCCCUCCUAAGGAGAAGACUGAGGGUUCGAGUCCCGUACGGAACG [U7A U13A C49A] | ≤ 0.5
GUUCCGAUGGCGUAAUGGUAACGCGUCUCCCCCCUAAGGAGAAGACUGCGGGUUCGAGUCCCGUGCGGAACG [U7A U32C A65G] | 0.558
GUUCCGAUGGCGUAAUGGAAACGCGUCUCCCCCCUAAGGAGAAGACUGCGGGUUCGAGUCCCGUACGGAACG [U7A U19A U32C] | 0.829
GUUCCGACAGCGUAAUGGUAACGCGUCUCCCGCCUAAGGAGUAGACUGCGGGUUCGAGUCCCGUACGGAACG [U7A U8C G9A U32G A42U] | 0.561
GUUCCGACGGCGUAAUGGUAACGCGUCUCCCUCCUAAGGAGAAGACUGCGGGUUCGAGUCUCGUACGGAACG [U7A U8C C61U] | 0.604
GUUCCGAUGGCGAAAUGGUAACACGUCUCCCUCCUAAGGAGAAGACUGCGGGUUCGAGUCCCGUACGGAACG [U7A U13A G23A] | ≤ 0.5
GUUCCGAUGGCGUAAAGGUAACGCGUCUUCCUCCUAAGGAGAAGACUGCGGGUUCGAGUUCCGUAGGAAACG [U7A U16A C29U C60U C66G G68A] | ≤ 0.5
GUUCCGAUGGCGUAAUGGUAACGCGUCUCCCUCCUAAGGACAAGACUGCGGGUUCGAGUCCCGUACGGAACG [U7A G41C] | 0.684
GUUCCGAAGCCGUAAUGGUAACGCGUGUCCCUCGUAAGGAGAAGACUGCGGGUUUGGGUCCCGUACGGAACG [U7A U8A G10C C27G C34G C55U A57G] | ≤ 0.5
GUUCCGAUGGCGUAAUGGUAACGCGUCACCCUCCUAAGGAGAAGACUGCGGGUUCGAGUCCCGUACGGCACG [U7A U28A A69C] | ≤ 0.5
GUUCCGAUGGCGUAAUGGUAACGCGUCUCCCUCCUAAGCAGAAGACUGCGGGUUCGAGUCCCGUACGGAACG [U7A G39C] | 0.608
GUUCCGAAGCCGUAAUGGUAACGCGUGUCCCUCGUAAGGAGAAGACUGCGGGUUUGAGUCCCGUACGGAACG [U7A U8A G10C C27G C34G C55U] | 0.527

Variant | yeast fitness
GUUCCGAUGGCGGAAUGGUAACGCGUCUCCCUCCUAAGGAAAAGACUGCGGGUUCGAGUCCCGUACGGAACG [U7A U13G G41A] | ≤ 0.5
GUUCCGAUGGCGUAACGGUAACGCGUCUUCAUCCUAAGGAGAAGACUGCGGGUUCGAGUCCCGUAGUGAACG [U7A U16C C29U C31A C66G G67U] | ≤ 0.5
GUUCCGAUGGCGUAAUGGUAACGCGCCUCCCUCCUAAGGAGAAGACUGCGGGUUCGAGUCCCGUACGGUACG [U7A U26C A69U] | 0.574
GUUCCGAUGGCGUAAUGGUAACGCGUCUCCCUCCUAAGCAGAAGGCUGCGGGUUCGAGUCCCGUACGGAACG [U7A G39C A45G] | ≤ 0.5
GUUCCGAUGGCGUAAUGGUAACGCGUCUCCCUCCUAAGGAGAAGACUGCCGGUUCGAGUCCCGUACGGAACG [U7A G50C] | 0.684
GUUCCGAUGGCGUAAUGGUAACGCGUCUCCCUCCUAAGGAGAAGACUGCUGGUUCGAGUCCCGUACGGAACG [U7A G50U] | 0.69
GUUCCGAUGGCGUAAUGGUAACGCGUCUCCCUCCUAAGGACAAGACUGCGGGUACGAGUCCUGUACGGAUCG [U7A G41C U54A C62U A70U] | ≤ 0.5
GUUCCGAAGCCGUAAUGGUAACGCGUGUCCCUCGCAAGGAGAAGACUGCGGGUUUGAGUCCCGUACGGAACG [U7A U8A G10C C27G C34G U35C C55U] | ≤ 0.5
GUUCCGAUGGCGUAAUGGGAACGCGCCUGCCUCCUAAGGAGAAGACUGCGGGUUCGAGUCCCGUACGGAACG [U7A U19G U26C C29G] | ≤ 0.5
GUUCCGACGGCGUAAUGGUAACACGUCUCCCUCCUAAGGAGAAGACUGCGGGUUCCAGUCCCGUAGGGAACG [U7A U8C G23A G56C C66G] | 0.677
GUUCCGAUGGCGUAAUGGUAACGCGUCCCCCUCCUAAGGAGAAGACUGCGGGUUCGAGUCCGGUACGGAACG [U7A U28C C62G] | ≤ 0.5
GUUCCGAUGGCGUAAUGGUAACGCGUCUCCCGCCUAUGGAGAAGACUGUGGGUUCGAGUCCCGUACGGAACG [U7A U32G A37U C49U] | 0.642
GUUCCGAUGGCGAAAUGGUAACGCGUCUCCCUCCUAAGGAGAAGAGUGCGGGUUCGAGUCCCGUAUGGAACG [U7A U13A C46G C66U] | ≤ 0.5
GUUCCGAAGCCGUAAUGGUAACGCGUGUCCCUCGUAAGGAGAAGACUGCGGGUUCGAGUCCCGUACGGAACG [U7A U8A G10C C27G C34G] | 0.564
GUUCCGAUGGCGUAAUGGACACGCGUCUCCCUCCUAAGGGGAAGACUGCGGGUUCGAGUCCCGUACGGAACG [U7A U19A A20C A40G] | ≤ 0.5
GUUCCGAUGGCGUAACAGUAACGCGUCUUCAUCCCAAGGAGAAGACUGCGGGUUCGAGUCCCGUAGUGAACG [U7A U16C G17A C29U C31A U35C C66G G67U] | ≤ 0.5
GUUCCGAAGGCGUAAUGGUAACGCGUCUCCCUCCCAAGGAGAAGACUGCGGGUUCGAGUCCAGUACGGAACG [U7A U8A U35C C62A] | 0.537
GUUCCGAAGGCGUAAUGGUAACGCGUCUCCCUCCCAAGGAGAAGACUGCGGGUUCGAGUCCCGUACGGAACG [U7A U8A U35C] | 0.601
